Common to all, as to format: functional
Experiment [1] concerns Streptococcus pneumoniae. The experiment in a line: Antimicrobial activity against drug-resistant Streptococcus pneumoniae isolate 3243 after 20 passages by multi-step resistance selection technique. In a few lines: (§1)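 Daily serial passage in subinhibitory drug levels in 1 ml cation-adjusted Mueller-Hinton broth with 5% lysed horse blood; fresh broth for tigecycline. Each day, 10 μl were taken from the tube one to two dilutions below the MIC whose turbidity matched the growth control, and used to set the next MIC. […] MIC by macrodilution.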

Experiment [2] relates to Streptococcus pneumoniae. The experiment in a line: Antimicrobial activity against drug-resistant Streptococcus pneumoniae isolate 3676 after 50 passages with moxifloxacin measured after 10 antibiotic-free subculture by multi-step resistance selection technique.
In experiment [3] the test system is Streptococcus pneumoniae. The experiment can be described thus: Antimicrobial activity against drug-resistant Streptococcus pneumoniae isolate 2527 after 14 passages with gemifloxacin measured after 10 antibiotic-free subculture by multi-step resistance selection technique. In a few lines: (§2)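 Mutants selected by daily broth passage in subinhibitory drug in cation-adjusted Mueller-Hinton broth with 5% lysed horse blood. Stability was tested by 10 daily passages on blood agar without antibiotic, then macrodilution MIC.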

Experiment [4] deals with Streptococcus pneumoniae. The experiment in a line: Antimicrobial activity against drug-resistant Streptococcus pneumoniae isolate 2527 by NCCLS M7-A7 method.
Experiment [5] relates to Streptococcus pneumoniae. The experiment can be described thus: Antimicrobial activity against drug-resistant Streptococcus pneumoniae isolate 2527 after 50 passages by multi-step resistance selection technique. A digest of the protocol:
as §1

The test system of experiment [6] is Streptococcus pneumoniae. The experiment can be described thus: Antimicrobial activity against drug-resistant Streptococcus pneumoniae isolate 1076 after 14 passages with Telithromycin measured after 10 antibiotic-free subculture by multi-step resistance selection technique. A digest of the protocol: as §2
The test system of experiment [7] is Streptococcus pneumoniae. The experiment in a line: Antimicrobial activity against drug-resistant Streptococcus pneumoniae isolate 1076 after 35 passages by multi-step resistance selection technique. In a few lines:
as §1

The test system of experiment [8] is Streptococcus pneumoniae. The experiment can be described thus: Antimicrobial activity against drug-resistant Streptococcus pneumoniae isolate 1076 by NCCLS M7-A7 method.
Experiment [9] has as its system Streptococcus pneumoniae. The experiment in a line: Antimicrobial activity against drug-resistant Streptococcus pneumoniae isolate 3009 after 21 passages with gemifloxacin measured after 10 antibiotic-free subculture by multi-step resistance selection technique. In a few lines:
as §2

Experiment [10] deals with Streptococcus pneumoniae. The experiment can be described thus: Antimicrobial activity against drug-resistant Streptococcus pneumoniae isolate 3009 after 19 passages by multi-step resistance selection technique. A digest of the protocol: as §1
Experiment [11] deals with Streptococcus pneumoniae. The experiment can be described thus: Antimicrobial activity against drug-resistant Streptococcus pneumoniae isolate 3676 after 50 passages by multi-step resistance selection technique. In a few lines:
(§3)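 Daily serial passage in broth at subinhibitory drug levels: 1 ml cation-adjusted Mueller-Hinton broth with 5% lysed horse blood; fresh broth for tigecycline. Each day 10 μl inoculum taken from the tube one to two dilutions below MIC matching growth-control turbidity, used to set next MIC. Continued until ≥8-fold MIC rise, minimum 14, maximum 50 passages; MIC read by macrodilution.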

Experiment [12] has as its system Streptococcus pneumoniae. The experiment can be described thus: Antimicrobial activity against drug-resistant Streptococcus pneumoniae isolate 3665 after 38 passages with moxifloxacin measured after 10 antibiotic-free subculture by multi-step resistance selection technique.
Experiment [13] deals with Streptococcus pneumoniae. The experiment in a line: Antimicrobial activity against drug-resistant Streptococcus pneumoniae isolate 3665 after 38 passages by multi-step resistance selection technique. In a few lines:
as §3

We go through 1 compound from ChEMBL document CHEMBL1151428, “Capability of 11 antipneumococcal antibiotics to select for resistance by multistep and single-step methodologies” (2007).

SMILES strings stand for the structures. In brackets after ≈: the same amount, converted by molar mass.

By MIC is commonly meant the least concentration at which growth counts as inhibited. A high value points to weaker potency. Regarding `COc1c(N2C[C@@H]3CCCN[C@@H]3C2)c(F)cc2c(=O)c(C(=O)O)cn(C3CC3)c12` [MOXIFLOXACIN], the MIC in experiment [1] was determined as 1 µg/mL (≈ 2.49 µM); in experiment [2], 8 µg/mL (≈ 19.9 µM); in experiment [3] it was 8 µg/mL (≈ 19.9 µM); in experiment [4], 2 µg/mL (≈ 4.98 µM); in [5], 8 µg/mL (≈ 19.9 µM); in [6], 1 µg/mL (≈ 2.49 µM). In addition, the MIC in [7] turned out to be 8 µg/mL (≈ 19.9 µM); in [8], 1 µg/mL (≈ 2.49 µM); in experiment [9], 2 µg/mL (≈ 4.98 µM); in experiment [10], 2 µg/mL (≈ 4.98 µM); in experiment [11] it was 8 µg/mL (≈ 19.9 µM); in experiment [12], 1 µg/mL (≈ 2.49 µM). Moreover, in experiment [13], the MIC came to 1 µg/mL (≈ 2.49 µM).
